Assay results: the EternaBench riboswitch data

Test system: MS2 coat protein
Assay: apparent Kd, MS2 coat protein; higher = weaker binding; RNA-MaP array; FMN 200 µM where present
Procedure, shortened: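 Apparent Kd: the median of filtered binding-curve fits from single clusters. Designs were transcribed on Illumina sequencing-chip clusters by stalled E. coli RNA polymerase and titrated with SNAP-549-labelled MS2 coat protein from 0.7 or 1.5 nM, doubling to 3 µM, in 100 mM Tris-HCl pH 7.5, 80 mM KCl, 4 mM MgCl2, BSA, DTT, yeast tRNA and Tween-20. Each series ran without and then with constant ligand, and green signal was normalised to red-channel RNA signal and control-cluster median Fmax.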

[1] = designed as: OFF switch for flavin mononucleotide, no ligand
[2] = ligand present: flavin mononucleotide, designed as: OFF switch for flavin mononucleotide
[3] = designed as: ON switch for flavin mononucleotide, no ligand
[4] = ligand present: flavin mononucleotide, designed as: ON switch for flavin mononucleotide

| Sequence | apparent Kd [1] [nM] | apparent Kd [2] [nM] | apparent Kd [3] [nM] | apparent Kd [4] [nM] |
| --- | --- | --- | --- | --- |
| CGCUAAUAAAUAGUAAUAAUUGUACAGGAUAUGUUACAUGAGGAUCACCCAUGUAUUGGGUUUAAACAGAAGGGUAUAUUAGCG | 261 | 126 |  |  |
| CGCUACUACCAGAAGGACAUGAGGAUCACCCAUGUAGGAUAUGGGUUACAAGUACCAGUGUAAAGAAACUACGCUACGUAUGCG |  |  | 36.6 | 7.84 |
| CGCUACUACCAGAAGGACAUGAGGAUCACCCAUGUAGGAUAUGGGUUACAAGUACCAGUGUAAAGAAACUACGCUACGUUUGCG |  |  | 47.2 | 7.79 |
| CGCUGUCACGCAGGAUAUGCAUUGGAUUCCAAUGCAGAAGGGCGAUUACAUGAGGAUCACCCAUGUGUUGACAGUGAAGAAGAG |  |  | 1250 | 76.3 |
| CGGAGGUCAGGAUAUGCAUGGCGGGACUUGCGUCGUGGCGUGCAGAAGGGACAUGAGGAUCACCCAUGUGGAGU | 147 | 216 |  |  |
| CGGAUCGCAUGAGGAUAUGGUCAGCUUUGCUGACCAGAAGGCAUGUCAUAAGACAUGAGGAUCACCCAUGUAGUUAAGAUCCGA |  |  | 576 | 46.3 |
| CGGCCGCUACGCCGGCUCGACGCACAGGAUAUGCUGUUACAUGAGGAUCACCCAUGUGGCCAUGAGCAGAAGGGUGAUUCGCGA |  |  | 48.9 | 30.9 |
| CGGGAGCCGAAGGGCGAAAGCCCACAUGAGGAUCACCCAUGUAGAAGGCGGGCCGCAACGCGGCCCGAGGAUAUACAGGCUCCA | 5.99 | 10.5 |  |  |
| CGGGCGCCGAAGGGCGAAAGCCCACAUGAGGAUCACCCAUGUAGAAGGAGGGAAGAAACCAAAACCUAGGAUAUACAGGCGCCC | 7.9 | 10.2 |  |  |
| CGGGCGCGAGGAUAUACAUGAGGAUCACCCAUGUAGUGGGUUUGUUUCGGGCUUGCGUGUAGAAGGUGUGUUUG | 217 | 172 |  |  |
| CGGGCGGGAGGAUAUGCGUGGUUUGUUCUCGUUUGGUGUCUACAUGAGGAUCACCCAUGUAGAAGGCUUGUUUG | 13.6 | 15.8 |  |  |
| CGGGUCUGAGGAUAUCCAUCUUCAUACAUGAGGAUCACCCAUGUUUACCCUUGGGUUCCCGGAGAAGGCAGUUUUC | 60.9 | 56.4 |  |  |
| CGGUACUGAGGAUAUACAUGAGGAUCACCCAUGUGUUCUAGCUAGCGUACUGGCAUUUGUAGAAGGCGGUGCUG | 15 | 56.4 |  |  |
| CGGUGACGUGUAGGAUAUGGAGGUGGGUUUUGGCCAGAAGGACAUGAGGAUCACCCAUGUGGUAGAGGGUUGGCGGCUGCCCGU | 19.7 | 18.9 |  |  |
| CGGUGACGUGUAGGAUAUGGCGCUGGGUUUUGCCCAGAAGGACAUGAGGAUCACCCAUGUGGUAGAGGGCUGGCGGCCGCCCGC | 29.4 | 29.2 |  |  |
| CGGUGACGUGUAGGAUAUGGCGCUGGGUUUUGGCCAGAAGGACAUGAGGAUCACCCAUGUGGUAGAGGGCUGGCGGCCGCCCGU |  | 108 |  |  |
| CGUAACUACAUAGGAUAUUGAUACAUGAGGAUCACCCAUGUUAUAGGGAUUAGUUUAAUAUUAAGCAAGAAGGAUGAAGUUACG |  |  | 18.6 | 12.4 |
| CGUAAGAUGCAGAAGGUGUUAGCUAGAGCUACGACAUGAGGAUCACCCAUGUACUAGAAACAGUACAAGGAUAUGCAUCUUACA |  |  | 17.3 | 5.75 |
| CGUAGGAUCCAGAAGGCAUGAAACAUGAGGAUCACCCAUGUAAAAGACAUGAGGAUAUGGAUCCUACGAAAAGUGCGAAAGCAC |  |  | 3.69 | 3.4 |
| CGUAGGAUGCAGAAGGCAUGAACAUGAGGAUCACCCAUGUCAAAAUACAUGAGGAUAUGCAUCCUACGAAAAGUGCGAAAGCAC |  |  | 4.62 | 4.3 |
| CGUAUAUGGGAGAAGGCAUGUCCCAAAGGGCCAUGAGGAUAUCCUAAGUGUACGCUUUGCGACAUGAGGAUCACCCAUGUAGCA |  |  | 7.07 | 5.75 |

| Sequence | apparent Kd [1] [nM] | apparent Kd [2] [nM] | apparent Kd [3] [nM] | apparent Kd [4] [nM] |
| --- | --- | --- | --- | --- |
| CGUAUCGUAAGAGGAUAUAUGAGUCCUACAUGAGGAUCACCCAUGUAGGUGAUCUAACGAGAUUAGUAGAAGGCUUACGAUACG |  |  | 14.3 | 7.96 |
| CGUCAGUGAGGAUAUGGUGUCGUUUACAUGAGGAUCACCCAUGUUUCAUGGGACUAGAGACUAGAAGGUACUGACG | 97.4 | 266 |  |  |
| CGUCAUUACUCAGGAUAUGCACCAUACUUGAGGGCAGAAGGGAGUACAUGAGGAUCACCCAUGUACUAUGGGCGCCUAAGAGGU | 8.26 | 45.1 |  |  |
| CGUCCACAUGAGGAUCACCCAUGUGAGGAUAUCGAUGUCCCAGGGCGGGUGCGGGACUCGAGAAGGCGCUAGGU | 23.3 | 29 |  |  |
| CGUCCGUGGGUAGUGAUCGUACAUGAGGAUCACCCAUGUGGGAAGGAUAUGCAUGCACGUGGACAGCAGAAGGUCCCACAACAA | 154 | 86 |  |  |
| CGUCCUUAGUGAGGAUAUCAGAAAAUACGGAAAUGAGAAGGCACAUGAGGAUCACCCAUGUAAAUAACGGCCGGCCUUGGCAGC | 6.26 | 13.4 |  |  |
| CGUCGAAAGGCGGGUCCAUCACCACAUGAGGAUCACCCAUGUAAGGAUAUCGGACUCAGAAAGAGCGAGAAGGUACAUAGUUAA | 6.01 | 6.53 |  |  |
| CGUCGAUACCAGAAGGACAUGAGGAUCACCCAUGUAGGAUAUGGGUGACCGGGAUGGCAGACAUGGUGCCCGGGCACAUGCGAC |  |  | 70 | 9.82 |
| CGUCGCUGUCGAGAGGAUAUGCGGUGAUGGACAUGAGGAUCACCCAUGUUAGCGAUAGUAUCACGGUAGAAGGCUCUUACGACUG |  |  | 32.9 | 25.3 |
| CGUCGGUGGCAGAAGGGACAGAGAUCCUCGCUGCCGGAUCGUCUUGCACAUGAGGAUCACCCAUGUCAGGAUAUGCCCAAGCGG | 5.35 | 5.15 |  |  |
| CGUGACUCAGGAUAUCUAUAGUAUCACAUGAGGAUCACCCAUGUCCAGCGAAAGCUGGAGGGAGAAGGGAGUCACG | 266 | 53.9 |  |  |
| CGUGCACAUGUAGGAUAUGGUUAUCUAUGUCUAGUUACUAGACAUAGAUAACCAGAAGGACAUGAGGAUCACCCAUGUAGCACG | 346 | 275 |  |  |
| CGUGCGUAUGUGAGGAUAUGCUGGUCCUUGGCUCGGCAGAAGGCACAUGAGGAUCACCCAUGUGGUGUCGUACU | 69 | 179 |  |  |
| CGUUCAGAGAACGAUACGAAUGGACAUGAGGAUCACCCAUGUAGAAGGACAACGGAAUAAACGUUGUAGGAUAUACAUUUAGUG | 53.7 | 134 |  |  |
| CGUUCAGCGAACGAUACGAAUGGACAUGAGGAUCACCCAUGUAGAAGGACAGGAGAAUAACGACUGUAGGAUAUACAUUUAGUG | 41.1 | 84.8 |  |  |
| CGUUGAUGAUUUCUUCACAUGAGGAUCACCCAUGUCGCUCGACAGGAUAUAUUUGAGUUGUUUAAGUAGAAGGGUCGCAGAUGC |  |  | 112 | 183 |
| CUAAUGUGAGGAUAUGGUGUUGAUCGCAGGAAGGAGAUUCUCCAGAAGGCACAUGAGGAUCACCCAUGUAGUGA | 103 | 51.1 |  |  |
| CUACCUUAUGAGAAGGCGAUCAUGAAACAUGAUCGAGGAUAUCAUGUAAACAUGAGGAUCACCCAUGUAUGGGUAUUAUGGUAA |  |  | 106 | 24.4 |
| CUACGGGACGGAGAUCGUGGUGAAGUAGAAGGGUGAGAUGACAUGAGGAUCACCCAUGUAGUAGCGCAGGAUAUACGGCACCGG |  |  | 388 | 103 |
| CUACUGUGAGGAUAUGGUGAGUAGUGCCUGAGCGCUGCUCACCAGAAGGCACAUGAGGAUCACCCAUGUAUGAC | 53.9 | 220 |  |  |
